Test results from publication PMC3954597 (Biochemistry, 2014).
Square brackets hold non-standard residues; d marks the D form. pY = N[C@@H](Cc1ccc(OP(=O)(O)O)cc1)C(=O)O

T1: R24M PTP1B (Homo sapiens, UniProt P18031, R24M)
T1 sequence (P18031 1-321 R24M): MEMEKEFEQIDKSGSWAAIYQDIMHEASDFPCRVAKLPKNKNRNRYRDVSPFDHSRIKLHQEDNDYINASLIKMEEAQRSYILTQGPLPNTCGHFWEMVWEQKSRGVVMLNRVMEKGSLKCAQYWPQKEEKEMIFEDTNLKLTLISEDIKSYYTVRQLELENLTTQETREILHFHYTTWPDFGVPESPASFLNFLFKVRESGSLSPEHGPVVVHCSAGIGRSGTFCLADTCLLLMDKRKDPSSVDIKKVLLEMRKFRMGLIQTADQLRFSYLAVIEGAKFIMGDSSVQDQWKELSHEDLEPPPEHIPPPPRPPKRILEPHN

T2: R47E PTP1B (Homo sapiens, UniProt P18031, R47E)
T2 sequence (P18031 1-321 R47E): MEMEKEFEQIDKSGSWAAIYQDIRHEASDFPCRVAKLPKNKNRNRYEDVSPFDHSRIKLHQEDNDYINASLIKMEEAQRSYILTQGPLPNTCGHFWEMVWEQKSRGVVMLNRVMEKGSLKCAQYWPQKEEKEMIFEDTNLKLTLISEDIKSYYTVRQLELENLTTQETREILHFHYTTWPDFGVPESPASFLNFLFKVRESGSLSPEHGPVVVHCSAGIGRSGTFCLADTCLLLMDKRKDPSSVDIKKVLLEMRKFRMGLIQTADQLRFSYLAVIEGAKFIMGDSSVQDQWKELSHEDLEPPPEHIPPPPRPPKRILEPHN

T3: PTP1B (Homo sapiens, UniProt P18031)
T3 sequence (P18031 1-321): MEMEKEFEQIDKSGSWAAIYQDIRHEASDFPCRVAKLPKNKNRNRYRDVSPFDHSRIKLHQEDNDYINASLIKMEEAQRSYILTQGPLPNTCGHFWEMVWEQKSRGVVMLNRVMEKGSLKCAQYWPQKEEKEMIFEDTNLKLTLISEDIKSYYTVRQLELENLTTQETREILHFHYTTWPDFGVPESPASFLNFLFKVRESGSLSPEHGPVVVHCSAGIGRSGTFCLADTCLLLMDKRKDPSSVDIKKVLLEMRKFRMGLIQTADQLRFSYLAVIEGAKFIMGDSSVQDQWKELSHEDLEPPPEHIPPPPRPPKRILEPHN

T4: SHP-2 (Homo sapiens, UniProt Q06124)
T4 sequence (Q06124 199-593): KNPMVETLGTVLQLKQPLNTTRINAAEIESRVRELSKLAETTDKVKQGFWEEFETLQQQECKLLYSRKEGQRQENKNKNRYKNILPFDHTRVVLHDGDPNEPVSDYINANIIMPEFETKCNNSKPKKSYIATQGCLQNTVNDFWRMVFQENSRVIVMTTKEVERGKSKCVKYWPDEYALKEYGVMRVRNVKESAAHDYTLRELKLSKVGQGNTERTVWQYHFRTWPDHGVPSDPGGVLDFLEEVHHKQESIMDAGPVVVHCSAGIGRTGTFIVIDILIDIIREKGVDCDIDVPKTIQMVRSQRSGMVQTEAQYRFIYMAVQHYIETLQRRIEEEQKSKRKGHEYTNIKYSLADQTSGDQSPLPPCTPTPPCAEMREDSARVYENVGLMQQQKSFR

T5: R47E PTP1B catalytic domain (amino acids 1-321) (human) (UniProt P18031)
T5 sequence: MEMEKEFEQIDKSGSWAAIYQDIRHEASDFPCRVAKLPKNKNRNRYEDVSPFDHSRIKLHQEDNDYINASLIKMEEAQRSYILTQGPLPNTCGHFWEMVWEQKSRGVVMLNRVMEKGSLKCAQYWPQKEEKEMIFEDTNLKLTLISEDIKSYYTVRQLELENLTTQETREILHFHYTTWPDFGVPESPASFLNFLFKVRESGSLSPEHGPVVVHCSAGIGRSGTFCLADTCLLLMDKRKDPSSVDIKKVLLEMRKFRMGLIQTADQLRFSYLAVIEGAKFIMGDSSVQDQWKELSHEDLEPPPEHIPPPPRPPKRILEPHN

T6: wild-type PTP1B catalytic domain (amino acids 1-321) (human) (UniProt P18031)
T6 sequence: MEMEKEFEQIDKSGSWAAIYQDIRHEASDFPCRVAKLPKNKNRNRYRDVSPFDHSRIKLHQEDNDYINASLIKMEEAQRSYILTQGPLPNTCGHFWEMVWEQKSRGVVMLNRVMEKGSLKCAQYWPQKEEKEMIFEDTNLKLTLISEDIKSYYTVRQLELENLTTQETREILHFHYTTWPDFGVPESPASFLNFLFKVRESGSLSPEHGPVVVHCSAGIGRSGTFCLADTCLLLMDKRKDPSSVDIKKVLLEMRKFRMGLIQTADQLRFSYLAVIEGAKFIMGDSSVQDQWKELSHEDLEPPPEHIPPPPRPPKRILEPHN

T7: R24M PTP1B catalytic domain (amino acids 1-321) (human) (UniProt P18031)
T7 sequence: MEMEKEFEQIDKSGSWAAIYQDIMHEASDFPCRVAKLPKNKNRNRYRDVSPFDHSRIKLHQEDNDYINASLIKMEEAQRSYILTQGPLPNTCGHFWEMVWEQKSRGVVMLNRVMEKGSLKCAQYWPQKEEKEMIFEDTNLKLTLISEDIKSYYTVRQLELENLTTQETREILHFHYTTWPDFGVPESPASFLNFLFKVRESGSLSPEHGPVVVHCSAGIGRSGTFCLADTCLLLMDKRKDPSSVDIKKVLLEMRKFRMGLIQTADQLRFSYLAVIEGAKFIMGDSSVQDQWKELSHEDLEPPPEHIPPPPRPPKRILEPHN

B1: Ac-ARKRIpYAA-NH2 (peptide)
peptide: Ac-ARKRI[pY]AA-NH2
SMILES: CC[C@H](C)[C@H](NC(=O)[C@H](CCCNC(=N)N)NC(=O)[C@H](CCCCN)NC(=O)[C@H](CCCNC(=N)N)NC(=O)[C@H](C)NC(C)=O)C(=O)N[C@@H](Cc1ccc(OP(=O)(O)O)cc1)C(=O)N[C@@H](C)C(=O)N[C@@H](C)C(N)=O
B2: Ac-AApYDDAAA-NH2 (peptide)
peptide: Ac-AA[pY]DDAAA-NH2
SMILES: CC(=O)N[C@@H](C)C(=O)N[C@@H](C)C(=O)N[C@@H](Cc1ccc(OP(=O)(O)O)cc1)C(=O)N[C@@H](CC(=O)O)C(=O)N[C@@H](CC(=O)O)C(=O)N[C@@H](C)C(=O)N[C@@H](C)C(=O)N[C@@H](C)C(N)=O
B3: Ac-AApYIRKRA-NH2 (peptide)
peptide: Ac-AA[pY]IRKRA-NH2
SMILES: CC[C@H](C)[C@H](NC(=O)[C@H](Cc1ccc(OP(=O)(O)O)cc1)NC(=O)[C@H](C)NC(=O)[C@H](C)NC(C)=O)C(=O)N[C@@H](CCCNC(=N)N)C(=O)N[C@@H](CCCCN)C(=O)N[C@@H](CCCNC(=N)N)C(=O)N[C@@H](C)C(N)=O

Columns and labels:
[1] = molecular target: T1, R24M PTP1B; test: PTP assay, R24M PTP1B; assay type: biochemical; conditions: for Km / kcat / kcat/KM x 10^7: R24M PTP1B aa 1–321, pH 7.4; for WT/R24M: ratio of kcat/KM, WT over R24M PTP1B (fold reduction by the mutation)
How it was run: (§1)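 E. coli-expressed catalytic domains were used: wild-type, R24M or R47E PTP1B (aa 1–321), and SHP-1 (aa 205–595). Reactions started with PTP (0.5–20000 nM final) and dephosphorylation was monitored continuously at 282 nm. kcat, KM and kcat/KM came from initial-rate fits (Michaelis–Menten, or V = kcat[E][S]/KM when KM >> [S]) or from fits of progress curves.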

[2] = molecular target: T2, R47E PTP1B; test: PTP assay, R47E PTP1B; assay type: biochemical; conditions: for Km / kcat / kcat/KM x 10^7: R47E PTP1B aa 1–321, pH 7.4; for WT/R47E: ratio of kcat/KM, WT over R47E PTP1B (fold decrease by the mutation)
How it was run: as §1

[3] = molecular target: T3, PTP1B; test: PTP assay, wild-type PTP1B; assay type: biochemical; conditions: for kcat/KM x 10^7: WT PTP1B aa 1–321, pH 7.4
How it was run: as §1

[4] = molecular target: SHP-1 (Homo sapiens, UniProt P29350); conditions: catalytic domain; cited from earlier work
[5] = molecular target: T4, SHP-2; conditions: catalytic domain; cited from earlier work
[6] = molecular target: T5, R47E PTP1B catalytic domain (amino acids 1-321) (human)
[7] = molecular target: T6, wild-type PTP1B catalytic domain (amino acids 1-321) (human)
[8] = molecular target: T7, R24M PTP1B catalytic domain (amino acids 1-321) (human)

Chain of SHP-1 (P29350 205-595): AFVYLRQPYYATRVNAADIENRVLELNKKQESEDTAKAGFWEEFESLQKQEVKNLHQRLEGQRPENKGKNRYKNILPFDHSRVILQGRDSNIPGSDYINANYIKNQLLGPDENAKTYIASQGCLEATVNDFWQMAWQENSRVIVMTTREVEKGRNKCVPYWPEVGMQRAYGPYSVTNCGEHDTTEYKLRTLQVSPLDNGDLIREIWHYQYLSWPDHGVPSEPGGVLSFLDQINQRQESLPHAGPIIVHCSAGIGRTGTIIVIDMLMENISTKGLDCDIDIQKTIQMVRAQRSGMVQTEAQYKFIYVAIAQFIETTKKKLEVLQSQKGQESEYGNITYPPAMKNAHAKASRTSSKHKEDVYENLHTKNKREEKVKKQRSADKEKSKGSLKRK

Molecule | Km [1] [µM] | kcat [1] [s⁻¹] | kcat/KM x 10^7 [1] | WT/R24M [1] | Km [2] [µM] | kcat [2] [s⁻¹] | kcat/KM x 10^7 [2] | WT/R47E [2] | kcat/KM x 10^7 [3] | Km [4] [µM] | kcat [4] [s⁻¹] | kcat/KM x10^6 [4] | Km [5] [µM] | kcat [5] [s⁻¹] | kcat/KM x10^6 [5] | KM, steady-state dephosphorylation of the pY peptide [7] [µM] | other results
Ac-AWGPLpYDEVQM-NH2 | 5 ± 0.5 | 36 ± 1 | 0.72 x 10^7 M^−1 s^−1 | 2.3 | 5.6 ± 0.4 | 34 ± 2 | 0.61 x 10^7 M^−1 s^−1 | 2.8 | 1.7 x 10^7 M^−1 s^−1 | – | – | – | – | – | – | – | –
DPRGIpYDQVAG | 71 ± 1 | 36 ± 1 | 0.051 x 10^7 M^−1 s^−1 | 7.6 | 23 ± 1 | 35 ± 1 | 0.15 x 10^7 M^−1 s^−1 | 2.5 | 0.38 x 10^7 M^−1 s^−1 | – | – | – | – | – | – | – | –
EEDNAWpYAA | 1.9 ± 0.1 | 35 ± 1 | 1.8 x 10^7 M^−1 s^−1 | 1.2 | 9.5 ± 0.4 | 32 ± 1 | 0.33 x 10^7 M^−1 s^−1 | 6.4 | 2.1 x 10^7 M^−1 s^−1 | – | – | – | – | – | – | – | kcat/KM x10^6 ([3]; WT catalytic domain aa 1–321, 100 mM HEPES pH 7.4, monitored at 282 nm): 21 x10^6 M^−1 s^−1
EIFDFpYAA | – | – | – | – | – | – | – | – | – | 27 ± 4 | 32 ± 2 | 1.2 x10^6 M^−1 s^−1 | 54 ± 6 | 26 ± 1 | 0.48 x10^6 M^−1 s^−1 | – | –
FDIDIpYAA | – | – | – | – | – | – | – | – | – | 13 ± 1 | 33 ± 1 | 2.5 x10^6 M^−1 s^−1 | 39 ± 5 | 30 ± 2 | 0.77 x10^6 M^−1 s^−1 | – | –
FYDIDpYAA | – | – | – | – | – | – | – | – | – | 28 ± 2 | 66 ± 2 | 2.4 x10^6 M^−1 s^−1 | 66 ± 13 | 50 ± 4 | 0.75 x10^6 M^−1 s^−1 | – | –
WAGDDpYAA | – | – | – | – | – | – | – | – | – | 45 ± 5 | 57 ± 2 | 1.3 x10^6 M^−1 s^−1 | 68 ± 15 | 36 ± 3 | 0.53 x10^6 M^−1 s^−1 | – | –
B1 | – | – | – | – | – | – | – | – | – | – | – | – | – | – | – | 166 | KM, steady-state dephosphorylation of the pY peptide [6]: 31 µM
B2 | – | – | – | – | – | – | – | – | – | – | – | – | – | – | – | 6.5 | KM, steady-state dephosphorylation of the pY peptide [6]: 34 µM
B3 | – | – | – | – | – | – | – | – | – | – | – | – | – | – | – | 89 | KM, steady-state dephosphorylation of the pY peptide [8]: 52 µM
